In brackets after ≈: the same amount, converted by molar mass.
Tests used:
[1] = tested on: Streptococcus pneumoniae; assay: Antibacterial activity against Streptococcus pneumoniae by CLSI broth microdilution method; assay type: functional
[2] = Inhibition of wild-type Escherichia coli DNA topoisomerase-4 mediated supercoiled pBR322 DNA relaxation by ethidium bromide based agarose gel electrophoresis
[3] = tested on: Cavia porcellus; assay: Cardiotoxicity in Dunkin-Hartley guinea pig assessed as free plasma concentration causing effect on mean arterial pressure administered as iv at 3 mg/kg for first 20 mins of infusion followed by 10 mg/kg for second 20 mins of infusion followed by 30 mg/kg for third 20 mins of infusion by LC-MS/MS analysis; assay type: toxicity, organism-based; conditions: in vivo
Outline: (§1)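 Anesthetized guinea pigs received 3, 10 and 30 mg/kg iv over three consecutive 20 min periods. MAP, HR and ECG intervals (PR, QRS, RR, QT) recorded continuously. Blood drawn at the end of each period for drug levels. Value is the lowest plasma concentration differing from vehicle-treated animals. Free level uses unbound fraction from rapid equilibrium dialysis of guinea pig plasma.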

[4] = Inhibition of wild-type Escherichia coli DNA gyrase supercoiling activity using relaxed pBR322 DNA as substrate by ethidium bromide based agarose gel electrophoresis
[5] = Inhibition of wild-type Acinetobacter baumannii DNA topoisomerase-4 mediated supercoiled pBR322 DNA relaxation by ethidium bromide based agarose gel electrophoresis
[6] = tested on: Canis familiaris; assay: Dose normalized AUC in dog at 1 mg/kg, iv by LC-MS/MS analysis; assay type: ADME, organism-based, Canis lupus familiaris; conditions: in vivo
[7] = Half-life in dog at 1 mg/kg, iv by LC-MS/MS analysis; assay type: ADME, organism-based, Canis lupus familiaris; conditions: in vivo
Outline: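 Dogs given 1 mg/kg iv. Clearance (mL/min/kg) and half-life (h) derived from plasma profiles.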

[8] = biological target: T1, hERG (KCNH2) (Homo sapiens, UniProt Q12809); assay: Inhibition of human ERG assessed as reduction of K+ current at 30 uM
T1 sequence (Q12809 whole entry): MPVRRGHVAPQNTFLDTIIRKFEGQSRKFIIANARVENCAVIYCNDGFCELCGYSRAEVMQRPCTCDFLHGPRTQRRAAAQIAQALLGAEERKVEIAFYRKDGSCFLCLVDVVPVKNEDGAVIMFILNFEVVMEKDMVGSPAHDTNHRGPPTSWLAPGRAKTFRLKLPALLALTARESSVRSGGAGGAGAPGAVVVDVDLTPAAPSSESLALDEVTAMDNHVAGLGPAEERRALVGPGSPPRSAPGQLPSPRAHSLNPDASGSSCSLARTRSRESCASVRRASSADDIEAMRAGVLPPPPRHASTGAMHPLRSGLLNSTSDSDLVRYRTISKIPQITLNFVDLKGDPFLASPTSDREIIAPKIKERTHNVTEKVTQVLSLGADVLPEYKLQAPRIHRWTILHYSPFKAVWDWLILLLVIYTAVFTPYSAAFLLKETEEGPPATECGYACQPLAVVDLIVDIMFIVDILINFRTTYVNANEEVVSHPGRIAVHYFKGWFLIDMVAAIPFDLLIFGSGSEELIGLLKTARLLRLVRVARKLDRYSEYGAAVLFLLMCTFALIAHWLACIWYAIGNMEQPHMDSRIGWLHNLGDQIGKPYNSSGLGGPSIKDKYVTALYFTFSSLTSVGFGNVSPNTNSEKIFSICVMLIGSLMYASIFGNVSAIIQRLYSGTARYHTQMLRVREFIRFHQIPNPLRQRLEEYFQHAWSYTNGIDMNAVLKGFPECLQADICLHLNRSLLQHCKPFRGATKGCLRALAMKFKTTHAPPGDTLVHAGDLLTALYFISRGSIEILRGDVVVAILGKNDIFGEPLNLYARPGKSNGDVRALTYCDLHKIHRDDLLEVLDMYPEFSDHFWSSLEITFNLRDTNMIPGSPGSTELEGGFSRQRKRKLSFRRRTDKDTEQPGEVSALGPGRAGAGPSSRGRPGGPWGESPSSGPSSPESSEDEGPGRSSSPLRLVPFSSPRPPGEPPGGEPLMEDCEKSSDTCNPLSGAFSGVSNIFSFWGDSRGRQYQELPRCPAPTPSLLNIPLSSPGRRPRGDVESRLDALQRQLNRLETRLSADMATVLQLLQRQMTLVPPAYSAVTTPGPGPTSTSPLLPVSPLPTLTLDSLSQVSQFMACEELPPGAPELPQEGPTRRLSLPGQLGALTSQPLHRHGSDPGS
Outline: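 hERG K+ channel current reduction measured at 30 μM compound concentration.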

[9] = tested on: Escherichia coli; assay: Antibacterial activity against wild-type Escherichia coli ATCC 25922 by CLSI broth microdilution method; assay type: functional
[10] = tested on: Streptococcus pyogenes; assay: Antibacterial activity against Streptococcus pyogenes by CLSI broth microdilution method; assay type: functional
[11] = tested on: Enterococcus faecium; assay: Antibacterial activity against multi-drug resistant Enterococcus faecium by CLSI broth microdilution method; assay type: functional
[12] = tested on: Escherichia coli; assay: Antibacterial activity against Escherichia coli by CLSI broth microdilution method; assay type: functional
[13] = tested on: Rattus norvegicus; assay: Dose normalized unbound AUC in Wistar rat at 10 mg/kg, iv by LC-MS/MS analysis; assay type: ADME, organism-based; conditions: in vivo
Outline: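 Rats dosed iv at 10 mg/kg or 1 mg/kg. Dose-normalized AUC (μg·h/(mL·dose)) and its unbound counterpart derived via fraction unbound. Clearance, unbound clearance, Vdss and half-life also derived.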

[14] = tested on: Cavia porcellus; assay: Cardiotoxicity in Dunkin-Hartley guinea pig assessed as free plasma concentration causing effect on QT interval administered as iv at 3 mg/kg for first 20 mins of infusion followed by 10 mg/kg for second 20 mins of infusion followed by 30 mg/kg for third 20 mins of infusion by LC-MS/MS analysis; assay type: toxicity, organism-based; conditions: in vivo; outline: as §1
[15] = Inhibition of wild-type Pseudomonas aeruginosa DNA topoisomerase-4 mediated supercoiled pBR322 DNA relaxation by ethidium bromide based agarose gel electrophoresis
[16] = tested on: Staphylococcus aureus; assay: Antibacterial activity against Staphylococcus aureus by CLSI broth microdilution method; assay type: functional
[17] = tested on: Cavia porcellus; assay: Cardiotoxicity in Dunkin-Hartley guinea pig assessed as free plasma concentration causing effect on QRS interval administered as iv at 3 mg/kg for first 20 mins of infusion followed by 10 mg/kg for second 20 mins of infusion followed by 30 mg/kg for third 20 mins of infusion by LC-MS/MS analysis; assay type: toxicity, organism-based; conditions: in vivo; outline: as §1
[18] = tested on: Enterococcus faecalis; assay: Antibacterial activity against Enterococcus faecalis by CLSI broth microdilution method; assay type: functional
[19] = tested on: Pseudomonas aeruginosa; assay: Antibacterial activity against Pseudomonas aeruginosa ATCC 27853 by CLSI broth microdilution method; assay type: functional
[20] = Cardiotoxicity against human induced pluripotent stem cell-derived cardiomyocytes assessed as free drug concentration causing inhibition of spontaneous rhythm after 5 to 60 mins by Fluo-4 dye based fluorescence assay; assay type: toxicity; conditions: cardiac muscle cell
Outline: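 Spontaneous beating rhythm of human iPSC-derived cardiomyocytes monitored. Reported value is the lowest active concentration, free or total. Free/total conversion corrected for 20% serum in the test solution.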

[21] = Inhibition of wild-type Pseudomonas aeruginosa DNA gyrase supercoiling activity using relaxed pBR322 DNA as substrate by ethidium bromide based agarose gel electrophoresis
[22] = tested on: Enterobacter cloacae; assay: Antibacterial activity against fluoroquinolone/carbapenem-resistant Enterobacter cloacae by CLSI broth microdilution method; assay type: functional
[23] = Lipophilicity, log D of the compound at pH 7.4; assay type: physicochemical; conditions: buffer
[24] = tested on: Cavia porcellus; assay: Cardiotoxicity in Dunkin-Hartley guinea pig assessed as free plasma concentration causing effect on heart rate administered as iv at 3 mg/kg for first 20 mins of infusion followed by 10 mg/kg for second 20 mins of infusion followed by 30 mg/kg for third 20 mins of infusion by LC-MS/MS analysis; assay type: toxicity, organism-based; conditions: in vivo; outline: as §1
[25] = Fraction unbound in Dunkin-Hartley guinea pig plasma administered as iv at 3 mg/kg for first 20 mins of infusion followed by 10 mg/kg for second 20 mins of infusion followed by 30 mg/kg for third 20 mins of infusion by rapid equilibrium dialysis; assay type: ADME, organism-based, Cavia porcellus
[26] = tested on: Rattus norvegicus; assay: Unbound clearance in Wistar rat at 10 mg/kg, iv by LC-MS/MS analysis; assay type: ADME, organism-based; conditions: in vivo
Outline: (§2)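 Rats received a single intravenous dose of 10 or 1 mg/kg depending on the compound. Clearance, unbound clearance, Vdss, terminal half-life and dose-normalized AUC were derived from plasma exposure, with unbound fraction (fu) reported for this species.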

[27] = tested on: Serratia marcescens; assay: Antibacterial activity against Serratia marcescens by CLSI broth microdilution method; assay type: functional
[28] = tested on: Acinetobacter baumannii; assay: Antibacterial activity against fluoroquinolone-resistant Acinetobacter baumannii T6474 by CLSI broth microdilution method; assay type: functional
[29] = tested on: Citrobacter freundii; assay: Antibacterial activity against Citrobacter freundii by CLSI broth microdilution method; assay type: functional
[30] = Volume of distribution at steady state in dog at 1 mg/kg, iv by LC-MS/MS analysis; assay type: ADME, organism-based, Canis lupus familiaris; conditions: in vivo, read-out: Vdss
Outline: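 Dogs received a single intravenous dose of 1 mg/kg. Clearance, Vdss, terminal half-life and dose-normalized AUC were calculated from plasma concentration data.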

[31] = tested on: Cavia porcellus; assay: Cardiotoxicity in Dunkin-Hartley guinea pig assessed as free plasma concentration causing effect on PR interval administered as iv at 3 mg/kg for first 20 mins of infusion followed by 10 mg/kg for second 20 mins of infusion followed by 30 mg/kg for third 20 mins of infusion by LC-MS/MS analysis; assay type: toxicity, organism-based; conditions: in vivo; outline: as §1
[32] = tested on: Streptococcus agalactiae; assay: Antibacterial activity against Streptococcus agalactiae by CLSI broth microdilution method; assay type: functional
[33] = tested on: Staphylococcus aureus; assay: Antibacterial activity against Staphylococcus aureus ATCC 29213 by CLSI broth microdilution method; assay type: functional
[34] = Volume of distribution at steady state in Wistar rat at 10 mg/kg, iv by LC-MS/MS analysis; assay type: ADME, organism-based; conditions: in vivo, read-out: Vdss; outline: as §2
[35] = biological target: Voltage-gated inwardly rectifying potassium channel KCNH2 (Homo sapiens, UniProt Q12809); assay: (§3) Inhibition of human ERG assessed as reduction of K+ current
Sequence of Voltage-gated inwardly rectifying potassium channel KCNH2 (Q12809 whole entry): as above

[36] = biological target: T1, hERG (KCNH2); assay: as §3; conditions: human
[37] = tested on: Klebsiella pneumoniae; assay: Antibacterial activity against Klebsiella pneumoniae by CLSI broth microdilution method; assay type: functional

Compound: COc1ccc2ncc(F)c(C[C@H](N)[C@@H]3CC[C@@H](NCc4ccc5c(n4)NC(=O)CO5)CO3)c2n1
- MIC [1]: 0.125 to 2 µg/mL (≈ 0.259 to 4.14 µM)
- IC50 [2]: 30 nM
- Cp(f) [3]: 1800 nM
- IC50 [4]: 125 nM
- IC50 [5]: 125 nM
- AUC/dose [6]: 34 µg·h/mL
- half-life [7]: 2.9 h
- inhibition at 30 µM [8]: 86%
- MIC [9]: 0.125 µg/mL (≈ 0.259 µM)
- MIC [10]: ≤ 0.03 µg/mL
- MIC [11]: 0.063 to 0.5 µg/mL (≈ 0.131 to 1.04 µM)
- MIC [12]: 0.125 to 0.5 µg/mL (≈ 0.259 to 1.04 µM)
- fAUC/dose [13]: 29 µg·h/mL
- Cp(f) [14]: 530 nM
- IC50 [15]: 30 nM
- MIC [16]: 0.125 to 0.5 µg/mL (≈ 0.259 to 1.04 µM)
- Cp(f) [17]: 1800 nM
- MIC [18]: 0.25 µg/mL (≈ 0.518 µM)
- MIC [19]: 1 µg/mL (≈ 2.07 µM)
- Drug uptake(free) [20]: 0.28 µM
- IC50 [21]: 30 nM
- MIC [22]: 0.25 to 4 µg/mL (≈ 0.518 to 8.29 µM)
- logD [23]: 0.9
- Cp(f) [24]: 530 nM
- fraction unbound at 20 min [25]: 0.33
- CL free [26]: 573 mL/min/kg
- MIC [27]: 1 to 8 µg/mL (≈ 2.07 to 16.6 µM)
- MIC [28]: 0.125 µg/mL (≈ 0.259 µM)
- MIC [29]: 0.25 µg/mL (≈ 0.518 µM)
- Vd [30]: 61 L/kg
- Cp(f) [31]: 1800 nM
- MIC [32]: 2 µg/mL (≈ 4.14 µM)
- MIC [33]: 0.03 µg/mL (≈ 0.0622 µM)
- Vd [34]: 25 L/kg
- IC50 [35]: 5000 nM
- IC20 [36]: 1200 nM
- MIC [37]: 1 to 4 µg/mL (≈ 2.07 to 8.29 µM)

Compound: COc1ccc2ccc(=O)n(C[C@H](N)[C@@H]3CC[C@@H](NCc4ccc5c(n4)NC(=O)CO5)CO3)c2n1
- MIC [1]: 0.25 to 8 µg/mL (≈ 0.52 to 16.6 µM)
- IC50 [2]: 30 nM
- Cp(f) [3]: 28000 nM
- IC50 [4]: 125 nM
- IC50 [5]: 125 nM
- AUC/dose [6]: 0.376 µg·h/mL
- half-life [7]: 1.3 h
- inhibition at 30 µM [8]: 37%
- MIC [9]: 0.25 µg/mL (≈ 0.52 µM)
- MIC [10]: ≤ 0.03 µg/mL
- MIC [11]: 1 to 16 µg/mL (≈ 2.08 to 33.3 µM)
- MIC [12]: 0.5 to 2 µg/mL (≈ 1.04 to 4.16 µM)
- fAUC/dose [13]: 34 µg·h/mL
- Cp(f) [14]: 2700 nM
- IC50 [15]: 30 nM
- MIC [16]: 0.25 to 2 µg/mL (≈ 0.52 to 4.16 µM)
- Cp(f) [17]: 2700 nM
- MIC [18]: 1 µg/mL (≈ 2.08 µM)
- MIC [19]: 1 µg/mL (≈ 2.08 µM)
- Drug uptake(free) [20]: 0.27 to 0.81 µM
- IC50 [21]: 125 nM
- MIC [22]: 2 to 16 µg/mL (≈ 4.16 to 33.3 µM)
- logD [23]: 0.3
- Cp(f) [24]: 11000 nM
- fraction unbound at 20 min [25]: 0.54
- CL free [26]: 144 mL/min/kg
- MIC [27]: 8 to 16 µg/mL (≈ 16.6 to 33.3 µM)
- MIC [28]: 1 µg/mL (≈ 2.08 µM)
- MIC [29]: 1 µg/mL (≈ 2.08 µM)
- Vd [30]: 2.5 L/kg
- Cp(f) [31]: 2700 nM
- MIC [32]: 4 µg/mL (≈ 8.32 µM)
- MIC [33]: 0.25 µg/mL (≈ 0.52 µM)
- Vd [34]: 21 L/kg
- IC50 [35]: 52000 nM
- IC20 [36]: 13000 nM
- MIC [37]: 8 to 16 µg/mL (≈ 16.6 to 33.3 µM)
